This is a sample that favours compounds with a hit; in the whole collection about 0.19% have one here.
IDH1 R132H inh: inhibitors of human IDH1 R132H; inhibition, % at 10 µM; O75874; AID 624101; IDH1 R132H reductase, diaphorase/resazurin fluorescence, 60 min; 70,000 tested, 0.18% active; in the data active = inhibition above about 34%
Target sequence (O75874 whole entry R132H): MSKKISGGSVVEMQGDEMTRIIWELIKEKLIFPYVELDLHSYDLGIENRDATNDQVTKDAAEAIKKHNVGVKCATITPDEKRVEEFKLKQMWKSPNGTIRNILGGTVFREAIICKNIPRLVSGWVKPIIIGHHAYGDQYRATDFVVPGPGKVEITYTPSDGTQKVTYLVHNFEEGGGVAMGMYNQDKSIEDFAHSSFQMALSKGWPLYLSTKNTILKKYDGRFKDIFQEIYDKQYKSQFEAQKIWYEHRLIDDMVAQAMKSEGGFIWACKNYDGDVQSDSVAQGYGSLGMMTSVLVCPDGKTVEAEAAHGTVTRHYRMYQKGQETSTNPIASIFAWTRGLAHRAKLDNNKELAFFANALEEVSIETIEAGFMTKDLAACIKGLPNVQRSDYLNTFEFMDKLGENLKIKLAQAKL
KDM4C inh: blocks human GASC-1 (KDM4C) demethylase activity | Q9H3R0 | GST-KDM4C 2-372, H3K9me3 peptide, LANCE TR-FRET | inhibition, % at 12.5 µM | 96,000 tested, 0.15% active;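 active = mean replicate inhibition above about 25%, with at least 55% of replicates also reaching it, limit read from the data, passing the limit was not always enough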
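System – N-terminal GST-fused human GASC-1 (KDM4C) fragment, residues 2-372 · Input – enzyme final amount 10 nM · Technique – LANCE TR-FRET, Eu antibody, ULight-streptavidin, EDTA, ex 340 nm, em 618/671 nm · Medium – HEPES buffer, pH 7.5, plus ascorbate · Incubation – enzyme reaction 30 min, then detection 60 min, both room temperature · Reagent – H3K9me3 peptide with Fe(II)/2OG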
Large screens that a line does not name were inactive; ! = repeats disagree.

Cc1cc2nnc(SCC(=O)Nc3sc4c(c3C#N)CCC4)n2c2ccccc12	none (no result: KDM4C inh)
C[C@@H]1CN([C@@H](C)CO)C(=O)c2cc(-c3ccncc3)cnc2O[C@@H]1CN(C)S(=O)(=O)c1ccc(F)cc1	none
O=C(O)C[C@@H]1C[C@@H]2c3cc(NC(=O)CC4CC4)ccc3O[C@@H]2[C@@H](CO)O1	IDH1 R132H inh 60, KDM4C inh 38
CO[C@@H]1CN(C)C(=O)c2cc(NC(=O)c3ccccc3)ccc2OC[C@H](C)N(C(C)=O)C[C@H]1C	none
CO[C@@H]1CN(C)C(=O)c2ccc(NC(=O)NC(C)C)cc2OC[C@H](C)N(C(=O)CC2CC2)C[C@@H]1C	KDM4C inh 51.2
OC1c2ccccc2-c2c3c(cc4c2C1NCC4)OCO3 (configuration not stated)	none (no result: KDM4C inh)
CN1C(=O)c2cc(NC(=O)Nc3ccccc3Cl)ccc2OC[C@H]2O[C@@H](CC(=O)O)CC[C@@H]21	KDM4C inh 49 (no result: IDH1 R132H inh)
O=C(C[C@@H]1C[C@H]2c3cc(NC(=O)NC4CCCCC4)ccc3O[C@H]2[C@@H](CO)O1)NCc1ccccn1	none
CCCC#Cc1ccc2c(c1)O[C@@H](CN(C)S(C)(=O)=O)[C@H](C)CN([C@H](C)CO)S2(=O)=O	none
Cc1noc(C)c1S(=O)(=O)N(C)C[C@H]1Oc2ccc(NS(=O)(=O)c3ccccc3)cc2CC(=O)N([C@H](C)CO)C[C@@H]1C	KDM4C inh 45.1
C[C@@H]1CCCCO[C@H](CN(C)S(=O)(=O)c2ccccc2)[C@H](C)CN([C@@H](C)CO)C(=O)c2cc(NC(=O)CCCN(C)C)ccc2O1	IDH1 R132H inh 89
O=S(=O)(N[C@H]1CC[C@H](CCn2cc(Cc3ccccc3)nn2)O[C@H]1CO)c1ccccc1F	KDM4C inh 34
CN(C)c1ccc2c(c1)[C@H]1C[C@H](CC(=O)N3CCCCC3)O[C@H](CO)[C@H]1O2	KDM4C inh 31 (no result: IDH1 R132H inh)
COc1ccccc1-c1ccc2c(c1)O[C@@H](CN(C)C(=O)c1ccncc1)[C@@H](C)CN([C@H](C)CO)S2(=O)=O	none
c1ccc2sc(SCc3nc4c5c6c(sc5ncn4n3)CCCC6)nc2c1	none (no result: KDM4C inh)
CO[C@H]1CN(C)C(=O)c2ccc(NC(=O)NC(C)C)cc2OC[C@H](C)N(C(=O)CC2CC2)C[C@@H]1C	none (no result: IDH1 R132H inh)
O=S(=O)(Nc1ccc(Cl)cn1)c1cccc(S(=O)(=O)c2ccccc2)c1	none (no result: KDM4C inh)
CN(C)c1ccc2c(c1)[C@H]1C[C@H](CC(=O)NCc3ccccn3)O[C@H](CO)[C@H]1O2	KDM4C inh 34
COC(=O)Cn1nnc(-c2nnn(COC(C)=O)c2-c2ccccc2)c1-c1ccccc1	none (no result: KDM4C inh)
Cc1cc(Br)c(S(=O)(=O)NCc2ccccn2)cc1C	none (no result: KDM4C inh)
C[C@H](CO)N1C[C@H](C)[C@@H](CN(C)Cc2ccc(F)cc2)Oc2cc(C#CCN(C)C)ccc2S1(=O)=O	none
COC(=O)c1ccc(C2C(Oc3ccc(OC)cc3)C(=O)N2Cc2ccc(F)cc2)cc1 (configuration not stated)	none (no result: KDM4C inh)
C[C@@H]1CCCCO[C@H](CN(C)S(=O)(=O)c2ccccc2)[C@@H](C)CN([C@@H](C)CO)C(=O)c2cc(NC(=O)CCCN(C)C)ccc2O1	none
N#Cc1c(NC(=O)COc2ccc3c(-c4ccccc4)cc(=O)oc3c2)sc2c1CCC2	none (no result: KDM4C inh)
Cc1ccc(-c2ccc3c(c2)O[C@H](CN(C)Cc2ccncc2)[C@H](C)CN([C@H](C)CO)S3(=O)=O)cc1	IDH1 R132H inh 52 (no result: KDM4C inh)
O=C(O)C[C@@H]1C[C@@H]2c3cc(NC(=O)Nc4ccc(C(F)(F)F)cc4)ccc3O[C@@H]2[C@@H](CO)O1	IDH1 R132H inh 50, KDM4C inh 34
COc1ccc(NC(=O)N(C)C[C@H]2Oc3ccc(NC(=O)Nc4ccccc4)cc3CC(=O)N([C@H](C)CO)C[C@@H]2C)cc1	KDM4C inh 42.3
Cc1ccc(-c2ccc3c(c2)O[C@@H](CN(C)Cc2ccncc2)[C@H](C)CN([C@@H](C)CO)S3(=O)=O)cc1	none
COc1cccc(-c2ccc3c(c2)O[C@H](CN(C)Cc2cncnc2)[C@@H](C)CN([C@@H](C)CO)S3(=O)=O)c1	none
COc1cccc(-c2cn(CC[C@@H]3CC[C@H](NC(=O)CC4CC4)[C@@H](CO)O3)nn2)c1	KDM4C inh 55
O=S(=O)(N[C@H]1CC[C@@H](CCn2cc(C3(O)CCCC3)nn2)O[C@@H]1CO)c1ccc(F)cc1	KDM4C inh 36
COc1ccccc1C#Cc1cnc2c(c1)C(=O)N([C@@H](C)CO)C[C@H](C)[C@H](CN(C)C)O2	KDM4C inh 29
C[C@@H]1CN([C@@H](C)CO)C(=O)c2cc(NS(=O)(=O)c3ccc(F)cc3)ccc2O[C@@H](C)CCCCO[C@H]1CN(C)Cc1ccccc1	none (no result: IDH1 R132H inh)
C[C@H]1CN([C@@H](C)CO)S(=O)(=O)c2ccc(C#Cc3cccc(F)c3)cc2O[C@@H]1CN(C)C	IDH1 R132H inh 71, KDM4C inh 55
C[C@H](CO)N1C[C@H](C)[C@H](CN(C)Cc2ccccn2)Oc2ncc(C#CC3(O)CCCC3)cc2C1=O	none
COC(CCc1ccc(O)c(O)c1)CC(=O)CCc1ccc(O)c(O)c1 (configuration not stated)	IDH1 R132H inh 51.9 (no result: KDM4C inh)
CC(=O)c1ccc(NC(=O)CN(C)S(=O)(=O)c2ccc(C)cc2)cc1	none (no result: KDM4C inh)
CCC(=O)N[C@@H]1CC[C@H](CCn2cc(-c3cccc(OC)c3)nn2)O[C@H]1CO	none
CC1CCN(CC(=O)Nc2sc3c(c2C(=O)Nc2ccccc2)CCCC3)CC1	none (no result: KDM4C inh)
CCC(=O)N[C@@H]1CC[C@H](CCn2cc(-c3cccc(OC)c3)nn2)O[C@@H]1CO	KDM4C inh 29
O=C(O)c1c(O)cc(OC2OC(CO)C(O)C(O)C2O)cc1/C=C/c1ccccc1 (configuration not stated)	none (no result: KDM4C inh)
COc1ccc([N+](=O)[O-])cc1NC(=O)CN(c1ccc(C)cc1C)S(C)(=O)=O	none (no result: KDM4C inh)
COc1cccc(NC(=O)CSc2nnc(-c3ccncc3)n2-c2ccc(Br)cc2)c1	none (no result: KDM4C inh)
O=C(O)C[C@@H]1C[C@@H]2c3cc(NC(=O)CC4CC4)ccc3O[C@@H]2[C@H](CO)O1	none
O=C(O)C[C@@H]1C[C@H]2c3cc(NC(=O)Nc4ccc(C(F)(F)F)cc4)ccc3O[C@H]2[C@@H](CO)O1	none
CC(C)C#Cc1ccc2c(c1)O[C@@H](CN(C)C)[C@@H](C)CN([C@H](C)CO)S2(=O)=O	IDH1 R132H inh 75, KDM4C inh 60
COc1ccc(NC(=O)N(C)C[C@H]2OCc3cnnn3CCCC(=O)N([C@H](C)CO)C[C@H]2C)c(OC)c1	IDH1 R132H inh 54
CS(=O)(=O)N(CC(=O)Nc1ccc(Br)cc1F)c1ccc(Cl)c(Cl)c1	none (no result: KDM4C inh)
CCc1cc(C(=O)OC)c(NC(=S)Nc2ccc(S(=O)(=O)N3CCOCC3)cc2)s1	none (no result: KDM4C inh)
C=CCNC(=O)[C@@H]1[C@H]2C(=O)O[C@H](c3ccccc3)[C@H](c3ccccc3)N2[C@H](c2ccc(OCCO)cc2)[C@@]12C(=O)N(C(=O)OCCOC)c1ccc(C#CCC(C(=O)OC)C(=O)OC)cc12	none (no result: KDM4C inh)
COc1ccc(NC(=O)Nc2ccc3c(c2)CC(=O)N([C@@H](C)CO)C[C@@H](C)[C@@H](CN(C)C(=O)Nc2ccccc2)O3)cc1	none
COc1ccc(-n2c(SCc3nc4ccccc4s3)nnc2-c2cccnc2)cc1	none (no result: KDM4C inh)
CN(C)c1ccc2c(c1)[C@H]1C[C@H](CC(=O)NCc3ccccc3)O[C@H](CO)[C@H]1O2	KDM4C inh 44
O=C(COc1ccccc1)Nc1ccc2nn(-c3ccc(Cl)cc3)nc2c1	none (no result: KDM4C inh)
O=C(COc1ccccc1[N+](=O)[O-])Nc1cc(-c2nc3ccccc3o2)ccc1Cl	none (no result: KDM4C inh)
Cc1c(NC(=O)CN(c2cc(Cl)c(Cl)cc2Cl)S(C)(=O)=O)cccc1[N+](=O)[O-]	none (no result: KDM4C inh)
CO[C@H]1CN(C)C(=O)c2cc(NC(=O)c3ccccc3)ccc2OC[C@@H](C)N(C(C)=O)C[C@@H]1C	IDH1 R132H inh 87.5 (no result: KDM4C inh)
CCc1ccc(OCCSc2nc(C)cc(=O)[nH]2)cc1	none (no result: KDM4C inh)
